# Screening results as filed in PubChem BioAssay.
# ABHD5 PLIN5 PPI: ABHD5-PLIN5 interaction inhibitors, primary screen, cell lysate, split luciferase complementation, luminescence | Perilipin-5 (Homo sapiens) + 1-acylglycerol-3-phosphate O-acyltransferase ABHD5 (Homo … | Split G. princeps luciferase complementation, 4 h | inhibition, % at 4 µM | actives 0.78% (n = 360,000);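 active = inhibition above the mean inhibition across every tested compound plus 3 SD, cut at about 22% in these data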
# SENP1 FRET inh: human SENP1 catalytic domain inhibitors, primary screen, biochemical, FRET, uHTS. recombinant SENP1 catalytic domain, CyPet-SUMO1-YPet FRET cleavage. Sentrin-specific protease 1 (Homo sapiens), Q9P0U3. inhibition, % at 10 µM. actives 0.21% (n = 360,000);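 active = inhibition at least 30% at 10 µM, raw YFP signal under a set limit, fluorescence ratio 0.5 to 1.5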
# Target sequence (Q9P0U3 419-644 limits assumed): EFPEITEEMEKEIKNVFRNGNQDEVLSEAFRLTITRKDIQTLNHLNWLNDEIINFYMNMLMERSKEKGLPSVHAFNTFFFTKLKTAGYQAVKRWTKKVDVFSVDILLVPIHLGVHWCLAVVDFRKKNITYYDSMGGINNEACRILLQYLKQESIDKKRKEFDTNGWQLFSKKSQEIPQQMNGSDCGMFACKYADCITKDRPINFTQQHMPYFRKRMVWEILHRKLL
#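 Test system: recombinant human SENP1 catalytic domain, His6-tagged / Medium: pH 8 Tris buffer with EDTA, NaCl, BME, BSA, NP40, catalase / Also added: SUMO1 FRET substrate flanked by Cypet and Ypet, 25 nM / Times: 50 min reaction at room temperature / Signal: FRET, CFP and YFP emission / Control set: no-enzyme low control and enzyme-plus-DMSO high control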
# GRK2 aptamer HTS: compounds blocking aptamer binding on GRK2 – biochemical, human GRK2, bead flow cytometry, HTS, primary screen | FAM-aptamer displacement from GRK2 | actives 0.59% (n = 330,000) | inhibition of aptamer binding, % at 10 µM | Beta-adrenergic receptor kinase 1 (Homo sapiens), P25098;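 active = inhibition of aptamer binding above 40%, roughly 3 SD of noise, on plates passing a quality check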;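 note: median bead fluorescence of bound FAM aptamer so fluorescent compounds give negative values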
# NadD block: inhibitors of S. aureus NadD, primary screen, biochemical, colorimetric, uHTS | Nicotinate-nucleotide adenylyltransferase NadD (Staphylococcus aureus N315) | purified NadD enzyme, colorimetric absorbance read-out | inhibition, % at 20 µM | actives 0.78% (n = 360,000) | AID 602399, 2012; in the data active = inhibition above about 26%
# B2AR ag: beta2AR agonists driving receptor internalization, primary screen, cell-based, FAP fluorogen, flow cytometry. Beta-2 adrenergic receptor (Homo sapiens), P07550. Am2.2-beta2AR cells. response, % (test concentration not listed). actives 0.43% (n = 340,000). AID 504454, 2011;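 active = response above a set limit, near 3 SD of response in nonfluorescent compounds, cut at about 42% in these data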
# Target sequence (P07550 whole entry, looked up): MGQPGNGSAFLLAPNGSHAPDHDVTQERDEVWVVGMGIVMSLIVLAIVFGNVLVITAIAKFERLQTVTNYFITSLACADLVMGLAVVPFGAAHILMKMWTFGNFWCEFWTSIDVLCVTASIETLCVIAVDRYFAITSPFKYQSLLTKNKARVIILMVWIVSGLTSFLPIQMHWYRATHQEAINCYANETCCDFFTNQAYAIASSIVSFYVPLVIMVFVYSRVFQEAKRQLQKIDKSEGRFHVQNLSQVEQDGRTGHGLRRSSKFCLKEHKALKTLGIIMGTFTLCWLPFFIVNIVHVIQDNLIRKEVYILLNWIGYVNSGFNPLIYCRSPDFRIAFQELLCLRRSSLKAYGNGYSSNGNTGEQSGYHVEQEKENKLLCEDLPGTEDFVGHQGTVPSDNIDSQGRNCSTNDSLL
# Numbers stand for hits; – = inactive; · = no result given. This is a sample that favours compounds with a hit; in the whole collection about 2.5% have one here.
SMILES,ABHD5 PLIN5 PPI,SENP1 FRET inh,GRK2 aptamer HTS,NadD block,B2AR ag
COc1ccc(NC(=S)Nc2ccc3nsnc3c2)cc1,23,–,–,–,–
Cc1ccc(Cl)cc1N1CCN(S(=O)(=O)c2ccc3[nH]c(=O)ccc3c2)CC1,–,–,–,–,–
COC(=O)COc1ccc(S(=O)(=O)NCc2ccc3c(c2)OCO3)cc1C,–,–,–,–,–
COc1ccc(CNC[C@@H](CCCCN(C)Cc2ccc(OC)cc2)N2C[C@H](c3ccccc3)N(CCc3ccc(Cl)c(Cl)c3)C(=O)C2=O)cc1,31.6,–,·,–,102.2
O=[N+]([O-])c1cc([N+](=O)[O-])c2cccnc2c1Oc1ccccc1O,–,–,–,–,51
CCc1nnc(NC(=O)c2cccc(S(=O)(=O)N3CCCC3)c2)s1,–,–,–,–,–
COc1ccc(-n2c(C)cc(/C=C3\SC(=S)NC3=O)c2C)cc1,–,–,–,45,–
CCCn1ncc(CN2CCC(C(=O)Nc3cccc(-c4cccc(F)c4)c3)CC2)c1C,–,–,–,–,–
COc1ccc(OC)c(/C=C2\S/C(=N/NC(=O)c3ccc4ccccc4c3)NC2=O)c1,–,–,–,70.1,–
CCC[n+]1c(C)sc2c3c(ccc21)CCCC3,–,–,–,44.5,–
Cc1ccc(C(=O)Nc2ccc3c(c2)OCCO3)c(Cl)c1,–,–,–,–,–
COc1ccc(C(=O)N/N=C(\C)c2ccc3c(c2)C2C=CCC2C(c2ccccc2)N3)cc1 (centres undefined),–,–,–,52.1,–
COc1ccccc1N1C(=N)S/C(=C\c2ccc(-c3ccccc3C(=O)O)o2)C1=O,–,–,44,–,–
O=C(CCS(=O)(=O)c1ccc(Cl)cc1)Nc1ccccc1Br,–,–,–,–,–
CC(C)[C@H](NS(=O)(=O)c1ccccc1)C(=O)OCC(=O)Nc1cccc(S(N)(=O)=O)c1,–,–,71.0,–,–
CC[C@@H](C)[C@H](CN[C@H](CNC)[C@@H](C)O)NCCc1ccc(OC)cc1,–,–,–,–,–
Cc1ccc(C(=O)NC(=S)N2CCCCCC2)cc1,–,–,–,–,–
CCC(C)(C)NC(=O)CN(C(=O)C(=O)Nc1ccc2c(c1)OCCO2)N1CCOCC1,–,–,–,–,–
COc1ccc(CNc2nc(NCc3ccc(OC)c(OC)c3)n(C(=O)c3cccs3)n2)cc1OC,23,–,–,–,–
O=C(CSc1nnc(CNc2ccc(F)cc2)n1Cc1ccco1)NC1CC1,22.1,–,–,–,–
O=C(NCc1ccccc1Br)c1cccc2c1C(=O)c1ccc(N3CCC(Cc4ccccc4)CC3)cc1S2(=O)=O,–,–,–,32.8,–
CCOC(=O)C1(C)CCCN(C(=O)c2ccccc2F)C1 (centres undefined),–,–,·,–,·
CNC[C@H](CC1CCCCC1)NC[C@H](Cc1ccccc1)NCCC12CC3CC(CC(C3)C1)C2,–,–,–,–,51.6
Cc1cc([N+](=O)[O-])ccc1NC(=S)NC1CCCC1,–,–,–,–,–
COc1ccc(N(CC(=O)NCc2ccco2)S(=O)(=O)c2ccc(C)cc2)cc1OC,–,–,–,–,–
SMILES,ABHD5 PLIN5 PPI,SENP1 FRET inh,GRK2 aptamer HTS,NadD block,B2AR ag
O=C(/C=C/c1cccc([N+](=O)[O-])c1)n1cnc2ccccc21,23.1,–,·,–,–
CCc1nnc(NC(=O)c2ccc(OC)c(S(=O)(=O)N3CCCC3)c2)s1,–,–,–,–,–
Cc1cccc[n+]1C1C(c2ccccc2)C(C#N)=C(C(=C=[N-])C#N)NC1(O)C1CC1 (centres undefined),–,–,–,33.9,–
O=C(NC(c1ccc(Cl)cc1)c1cc(Cl)c2cccnc2c1O)c1cccnc1 (centres undefined),–,61.6,–,46.9,–
Cc1ccc(O)c(NC(=S)NC(=O)/C=C/c2ccco2)c1,–,–,–,–,–
CN(Cc1ccccc1)C(=O)c1[nH]c(C(F)(F)F)nc1-c1ccccc1,–,–,·,–,·
Cc1nc2ccccc2c(=O)n1NC(=O)c1cccc(Cl)c1,–,–,–,–,–
CCn1c(C)cc(/C=C2/NC(=O)N(Cc3ccccc3F)C2=O)c1C,–,–,–,–,–
O=C(Nc1ccc(O)c(-c2nc3ccccc3s2)c1)c1cc(=O)c2ccccc2o1,–,–,90.0,–,–
Nc1nonc1-n1nnc(C(=O)N/N=C/c2cc(Br)ccc2O)c1CNc1ccccc1,–,–,–,53,–
O=c1/c(=C\c2cc([N+](=O)[O-])cc([N+](=O)[O-])c2O)sc2nc3ccccc3n12,–,91,–,–,–
COc1ccc(C2c3ccc4ccccc4c3Oc3ncn(CCCN(C)C)c(=N)c32)cc1 (centres undefined),22,–,–,–,–
CCCCC(=O)N1CCN(c2nc3ccc(OCC)cc3s2)CC1,–,–,–,–,–
C=CCNC(=O)/C(C#N)=C/c1ccccc1OCc1ccc(C(=O)OC)cc1,22.0,–,–,–,–
C#CCOCCOCCOCCNc1nc(N2CCN(C(=O)Cn3cc(CCCCN)nn3)CC2)nc(N2CCN(C(=O)Cn3cc(CC(C)O)nn3)CC2)n1 (centres undefined),–,–,–,–,–
CC(C)=C(NC(=O)c1ccccc1Cl)C(=O)NCCc1nc2ccccc2[nH]1,–,–,·,–,·
Nc1ccc2c(c1)C(=O)C(=O)c1ccccc1-2,–,–,–,–,80.5
NC(=O)C1CCN(C(=O)COc2ccc3ccc(=O)oc3c2)CC1,–,–,–,–,–
CSc1ccccc1NC(=O)COC(=O)/C=C/c1ccco1,–,–,41,–,–
COC(CNC(=O)Cn1nc(Cc2ccncc2)c2ccccc2c1=O)OC,–,–,–,–,–
CC(=C/C(=O)O)/C=C/c1ccc([N+](=O)[O-])cc1,–,–,–,–,52.1
Cc1cc(N2CCCC2)ccc1/C=C1/C(=O)N(C)C(=S)N1C,–,66.1,–,–,–
CCCCNc1c(-c2ccc(-c3ccc(OC)cc3)c(OC)c2)nc2ccccn12,–,–,–,–,46
COCC(C)n1c(C)cc(C(=O)COc2ccc(N(C)S(=O)(=O)c3ccc(NC(C)=O)cc3)cc2)c1C (centres undefined),–,–,·,–,–
O=C(N/N=C/c1ccccc1)c1ccc(N2CCCC2=O)cc1,–,–,–,–,64
COc1ccc(/C=C(/NC(=O)c2ccco2)C(=O)N2CCOCC2)cc1,–,–,–,–,49.4
CC(=O)SC(C[N+](=O)[O-])c1cn(C(C)=O)c2ccccc12 (centres undefined),–,–,–,–,49
CCOc1cc(C=O)c(Br)cc1OC1CCCC1,–,–,–,–,44
O=C(Nc1ccccc1)c1cccc(NC(=O)c2ccco2)c1,–,–,–,–,–
